Reference: ChEMBL document CHEMBL1129593, “Halogenated mazindol analogs as potential inhibitors of the cocaine binding site at the dopamine transporter” (J Med Chem, 1996)

How the values were obtained:
[1] = molecular target: Sodium-dependent dopamine transporter (Rattus norvegicus) (UniProt P23977); assay: The ratio of uptake/binding at Dopamine transporter; format: functional
[2] = molecular target: T1, Sodium-dependent dopamine transporter (Rattus norvegicus, UniProt P23977); assay: Inhibition of [3H]WIN-35428 binding to the dopamine transporter in rat brain; format: tissue-based
In short: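 Striatal tissue from male Sprague-Dawley rats (200-250 g), 0.1 mg original wet weight per tube. Nonspecific binding was defined with 30 µM (R)-(-)-cocaine. Stopped by filtration through polyethylenimine-soaked GF/B filters with three ice-cold buffer washes. Equilibrium binding analysis.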

[3] = molecular target: T1, Sodium-dependent dopamine transporter; assay: Inhibition of [3H]dopamine uptake at the dopamine transporter in rat striatal tissue; format: functional, tissue-based, Striatum
In short: (§1)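 Crude synaptosomes were made from rat striatum: homogenised in 0.32 M sucrose, spun at 800g for 10 min, then at 27000g for 20 min. They were resuspended in Krebs-Hepes (pH 7.35) containing NaCl, KCl, KH₂PO₄, CaCl₂, MgSO₄, Hepes, glucose, ascorbic acid and nialamide. Preincubated with compound for 10 min at 30 °C, then given [³H]dopamine for 10 min and filtered.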

[4] = molecular target: T1, Sodium-dependent dopamine transporter; assay: Compound was tested for inhibition of [3H]dopamine uptake at the dopamine transporter in rat […] tissue; format: tissue-based, Striatum; in short: as §1
[5] = molecular target: Norepinephrine transporter (Rattus norvegicus) (UniProt Q9WTR4); assay: Compound was tested for inhibition of [3H]-DMI binding at the Norepinephrine transporter in rat cortical membranes at (10e-5) M; format: cell membranes; conditions: Membrane; concentration not given here
[6] = molecular target: T2, Sodium-dependent serotonin transporter (Rattus norvegicus, UniProt P31652); assay: Compound was tested for inhibition of [3H]citalopram binding at the serotonin transporter in rat fore brain membranes; format: cell membranes, Membrane
[7] = molecular target: T2, Sodium-dependent serotonin transporter; assay: Compound was tested for inhibition of [3H]5-HT reuptake at Serotonin transporter
[8] = molecular target: Norepinephrine transporter (Rattus norvegicus) (UniProt Q9WTR4); assay: Compound was tested for inhibition of [3H]DMI binding at the Norepinephrine transporter in rat cortical membranes at (10e-5) M; format: cell membranes; conditions: Membrane; concentration not given here

Sequence of Sodium-dependent dopamine transporter (Rattus norvegicus) (P23977 whole entry): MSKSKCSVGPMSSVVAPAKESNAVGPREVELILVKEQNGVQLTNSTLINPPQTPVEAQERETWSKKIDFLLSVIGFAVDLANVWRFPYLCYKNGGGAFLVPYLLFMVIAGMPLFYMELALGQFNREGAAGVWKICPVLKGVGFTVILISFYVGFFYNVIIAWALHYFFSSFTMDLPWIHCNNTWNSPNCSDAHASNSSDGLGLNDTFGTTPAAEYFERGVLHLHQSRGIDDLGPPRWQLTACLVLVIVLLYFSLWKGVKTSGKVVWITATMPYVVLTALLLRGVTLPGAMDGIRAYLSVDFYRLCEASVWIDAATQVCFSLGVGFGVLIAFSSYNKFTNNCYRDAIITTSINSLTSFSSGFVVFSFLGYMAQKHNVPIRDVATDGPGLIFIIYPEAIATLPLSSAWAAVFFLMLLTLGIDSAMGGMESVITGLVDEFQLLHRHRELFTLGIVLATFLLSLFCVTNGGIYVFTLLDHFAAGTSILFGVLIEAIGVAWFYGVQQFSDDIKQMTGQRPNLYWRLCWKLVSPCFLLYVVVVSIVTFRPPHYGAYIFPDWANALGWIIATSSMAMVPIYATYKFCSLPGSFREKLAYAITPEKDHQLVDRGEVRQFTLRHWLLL
T1 sequence (P23977 whole entry): as above
T2 sequence (P31652 whole entry): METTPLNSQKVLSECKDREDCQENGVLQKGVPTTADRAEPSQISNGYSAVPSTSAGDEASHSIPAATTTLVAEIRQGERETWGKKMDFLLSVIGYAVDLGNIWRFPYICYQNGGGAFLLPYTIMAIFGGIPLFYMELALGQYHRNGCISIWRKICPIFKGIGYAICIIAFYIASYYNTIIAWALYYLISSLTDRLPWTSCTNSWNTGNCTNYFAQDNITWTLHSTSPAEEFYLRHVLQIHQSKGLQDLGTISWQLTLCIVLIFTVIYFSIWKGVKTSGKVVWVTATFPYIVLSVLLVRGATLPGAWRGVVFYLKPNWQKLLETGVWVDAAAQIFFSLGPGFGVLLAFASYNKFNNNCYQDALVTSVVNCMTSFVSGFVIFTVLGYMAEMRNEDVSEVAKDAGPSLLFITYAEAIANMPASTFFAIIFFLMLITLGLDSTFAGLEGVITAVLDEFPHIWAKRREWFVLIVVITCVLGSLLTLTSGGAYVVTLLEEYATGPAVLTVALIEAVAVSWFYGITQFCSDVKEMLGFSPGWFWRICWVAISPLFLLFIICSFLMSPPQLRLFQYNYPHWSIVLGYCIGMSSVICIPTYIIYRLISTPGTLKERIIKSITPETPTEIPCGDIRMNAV
Sequence of Norepinephrine transporter (Rattus norvegicus) (Q9WTR4 as listed by the source): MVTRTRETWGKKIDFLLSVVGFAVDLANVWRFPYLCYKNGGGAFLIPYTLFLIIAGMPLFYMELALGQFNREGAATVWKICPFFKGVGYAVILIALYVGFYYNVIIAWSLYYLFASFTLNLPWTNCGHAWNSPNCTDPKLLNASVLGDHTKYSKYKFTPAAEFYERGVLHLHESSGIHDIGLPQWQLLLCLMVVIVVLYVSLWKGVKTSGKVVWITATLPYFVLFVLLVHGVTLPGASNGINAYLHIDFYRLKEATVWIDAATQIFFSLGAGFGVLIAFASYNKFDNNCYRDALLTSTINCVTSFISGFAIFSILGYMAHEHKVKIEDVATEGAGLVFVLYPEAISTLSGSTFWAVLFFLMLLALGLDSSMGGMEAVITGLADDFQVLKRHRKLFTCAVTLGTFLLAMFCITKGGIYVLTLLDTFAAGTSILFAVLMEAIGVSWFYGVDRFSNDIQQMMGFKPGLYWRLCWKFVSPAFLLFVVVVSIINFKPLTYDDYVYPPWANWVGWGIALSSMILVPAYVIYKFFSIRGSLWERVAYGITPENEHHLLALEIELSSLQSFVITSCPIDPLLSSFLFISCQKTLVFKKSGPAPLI

Row | Compound | Uptake/Binding ratio [1] | IC50 [2] | IC50 [3] | IC50 [4] | inhibition [5] | IC50 [6] | IC50 [7] | inhibition [8]
1 | OC1(c2ccccc2)c2ccccc2C2=NCCCCN21 (stereo not given) | 2 | 5.9 nM | 11 nM | – | – | – | – | –
2 | OC1(c2ccc(Cl)cc2)c2cc(F)ccc2C2=NCCN21 (stereo not given) | 2.3 | 6.5 nM | 15 nM | – | – | – | – | –
3 | CC1(C)CN2C(=N1)c1ccccc1C2(O)c1ccc(Cl)cc1 (stereo not given) | – | 50.4 nM | – | 106 nM | – | – | – | –
4 | OC1(c2cccc(Cl)c2)c2ccccc2C2=NCCN21 (stereo not given) | 2.1 | 4.3 nM | 9.2 nM | – | – | – | – | –
5 | OC1(c2ccc(F)cc2)c2ccccc2C2=NCCCN21 (stereo not given) | – | 3.2 nM | 8.5 nM | – | – | – | – | –
6 | OC1(c2ccc(Cl)cc2)c2ccccc2C2=NCCCN21 (stereo not given) | 0.8 | 1.7 nM | 1.4 nM | – | 62.8% | 1040 nM | – | –
7 | OC1(c2ccccc2)c2cc(F)ccc2C2=NCCN21 (stereo not given) | 2.6 | 29.7 nM | 78 nM | – | – | – | – | –
8 | OC1(c2ccc(Br)cc2)c2ccccc2C2=NCCN21 (stereo not given) | 3.3 | 2.6 nM | 8.6 nM | – | – | – | – | –
9 | OC1(c2cccc(F)c2)c2ccccc2C2=NCCCN21 (stereo not given) | 1.6 | 2 nM | 3.1 nM | – | – | – | – | –
10 | OC1(c2ccccc2Cl)c2ccccc2C2=NCCN21 (stereo not given) | 2.6 | 294 nM | 770 nM | – | – | – | – | –
11 | OC1(c2cccc(Cl)c2)c2ccccc2C2=NCCCN21 (stereo not given) | 1.3 | 1 nM | 1.3 nM | – | – | – | – | –
12 | OC1(c2ccccc2)c2cc(Cl)ccc2C2=NCCN21 (stereo not given) | 0.6 | 86.4 nM | 55 nM | – | – | – | – | –
13 | OC1(c2ccc(Cl)cc2Cl)c2ccccc2C2=NCCN21 (stereo not given) | 1.2 | 76.5 nM | 92 nM | – | – | – | – | –
14 | OC1(c2ccc(Cl)cc2)c2ccccc2C2=NCCN21 (stereo not given) [MAZINDOL] | – | – | – | – | – | – | 231 nM | 60%
15 | OC1(c2ccc(F)cc2)c2ccccc2C2=NCCN21 (stereo not given) | 1.9 | 13.3 nM | 25.4 nM | – | – | – | – | –
16 | OC1(c2ccccc2)c2ccccc2C2=NCCN21 (stereo not given) | 1.9 | 66 nM | 124 nM | – | – | – | – | –
17 | OC1(c2ccc(Cl)c(Cl)c2)c2ccccc2C2=NCCCCN21 (stereo not given) | 0.2 | 1.7 nM | 0.26 nM | – | – | – | – | –
18 | OC1(c2ccc(Cl)cc2)c2cc(Cl)c(Cl)cc2C2=NCCN21 (stereo not given) | – | 13.6 nM | – | – | – | – | – | –
19 | OC1(c2ccc(Cl)cc2)c2ccccc2C2=NCCCCN21 (stereo not given) | 2.3 | 1.5 nM | 3.4 nM | – | – | 1250 nM | – | –
20 | OC1(c2ccc(I)cc2)c2ccccc2C2=NCCN21 (stereo not given) | 0.8 | 17.2 nM | 14 nM | – | – | – | – | –
21 | OC1(c2ccc(Cl)c(Cl)c2)c2ccccc2C2=NCCN21 (stereo not given) | 0.6 | 2.5 nM | 1.4 nM | – | – | – | – | –
22 | OC1(c2ccccc2)c2c(Cl)cccc2C2=NCCN21 (stereo not given) | – | 57.2 nM | 58 nM | – | – | – | – | –
23 | CC1(C)CN=C2c3ccccc3C(O)(c3ccc(Cl)cc3)N2C1 (stereo not given) | 0.3 | 6.3 nM | 1.7 nM | – | – | – | – | –
24 | OC1(c2ccccc2)c2ccccc2C2=NCCCN21 (stereo not given) | 3.1 | 5.8 nM | 18 nM | – | – | – | – | –
25 | OC1(c2ccc(F)cc2)c2cc(Cl)ccc2C2=NCCN21 (stereo not given) | 1 | 52.8 nM | 53 nM | – | – | – | – | –
26 | OC1(c2ccccc2F)c2ccccc2C2=NCCCN21 (stereo not given) | 3.8 | 23.2 nM | 89 nM | – | – | – | – | –
